# Assay outcomes as filed in PubChem BioAssay.
# Most compounds without a hit are left out; they make up all but 5.7% or so of the library.
# SKKanGAS inh = inhibitors of SKKanGAS S. pyogenes growth in kanamycin (SK-promoter or general growth effect); 1.3% of 300,000 active; inhibition, % at 7.5 µM; BacTiter-Glo, 6 h;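 active = mean replicate score, as percent of positive control median, at least 50; inconclusive = mean below 50 but one replicate at or above 50; inactive = mean and every replicate below 50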;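 note: strain carries kanamycin resistance gene driven by streptokinase promoter and grows in 40 µg/ml kanamycin; loss of luminescence reflects streptokinase promoter inhibition or plain growth inhibition; 0% = median of DMSO wells and 100% = positive control at its reference dose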
# Calb FLC = affects C. albicans growth with fluconazole | C. albicans CaCi-2 (fluconazole-resistant clinical isolate) + fluconazole, Alamar Blue growth, 48 h | growth inhibition, % (concentration not given with the values) | 0.57% of 300,000 active | AID 1979;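 active = growth inhibition above about 58% in most replicates, limit read from the data, passing the limit was not always enough; inconclusive = exactly half the replicates above a set limit; inactive = most replicates below a set limit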;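 note: all wells also contain fluconazole at 8 µg/ml as a sub-toxic cotreatment; 0% = median of DMSO wells and 100% = median of geldanamycin control wells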
# CSC inhib = blocks cancer stem cells | 1.1% of 300,000 active | inhibition, % at 7.5 µM | cancer stem cell-like cells viability, luminescence; in the data active = inhibition above about 75%; inconclusive = no clear call, values can overlap the other calls; tested in HMLE shEcad cells
# T cruzi repl = blocks replication of Trypanosoma cruzi; T. cruzi beta-gal in NIH3T3, luminescence, 90 h; inhibition, % (concentration not given with the values); 1.4% of 300,000 active; AID 1885;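 active = mean inhibition across valid replicates above about 55%, limit read from the data; inconclusive = mean below that limit but half or more replicates reach it; inactive = mean below it, under half of replicates reach it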;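 note: signal also drops with host cell toxicity which is not excluded here; 0% = plate median of DMSO wells and 100% = zero luminescence signal; higher percent means less beta-gal luminescence so fewer parasites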
#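 Assay system: NIH/3T3 host cells with β-galactosidase reporter T. cruzi; input: 5,000 host fibroblasts per well; compound: single 50 nL compound addition per well in DMSO; timing: ≥90 h infection period, 3 h prior cell attachment; measured by: GalScreen β-gal luminescence, detergent lysis, 60 min; evaluation: percent inhibition of parasite-derived β-gal signal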
# Mdm2 MdmX PPI = disrupts the human Mdm2-MdmX interaction; O15151+Q00987; 3% of 330,000 active; AID 485346; SaOS-2 split-luciferase Mdm2/MdmX complementation, luminescence; inhibition, % at 8 µM;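 active = inhibition of at least 50% at 8 µM in the primary screen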
# Beta apoptosis = blocks beta cell apoptosis. INS-1E cytokine-induced death, ATP luminescence, 48 h; percent of positive-control rescue, neutral wells zero. protection from apoptosis, % (test concentration not listed). 0.8% of 300,000 active. AID 435005;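 active = Every replicate reaches about 75%, or at least half do and their mean reaches it too, limit read from the data; inconclusive = At least half of replicates reach the limit but their mean does not; inactive = Under half of replicates reach the limit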;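 note: 0% = cytokine-treated negative control wells and 100% = positive control rescue; higher means more ATP so stronger rescue from cytokine killing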
# Mdm2 MdmX conf = human Mdm2/MdmX binding inhibition, confirmed. shares compounds with Mdm2 MdmX PPI. 55% of 10,000 active. luminescent assay. inhibition, % at 8 µM. AID 489028; in the data active = inhibition above about 40%
# Full FLuc ctr = inhibits full-length luciferase, flagging false Mdm2/MdmX hits; SaOS-2 full-length luciferase counterscreen, luminescence; shares compounds with Mdm2 MdmX PPI; AID 504607; 77% of 6,200 active; inhibition, % at 8 µM;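 active = mean inhibition at 8 µM reaching about 37%, which flags the compound as non-specific, limit read from the data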;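 note: p53-null SaOS-2 cells with luciferase driven by a doxycycline-inducible promoter; compound on cells about two nights before reading with doxycycline added after day one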
# The depositor's hits bear a star; u = inconclusive; x = no result shown.
SMILES,SKKanGAS inh,Calb FLC,CSC inhib,T cruzi repl,Mdm2 MdmX PPI,Beta apoptosis,Mdm2 MdmX conf,others
O=C(c1cnn2c(C(F)F)cc(-c3ccccc3)nc12)N1CCc2ccccc21,-20,-15,18,2,26,7,x,
COc1ccc(C(CCNCc2ccc(OC(C)C)cc2)c2ccccc2OC)cc1 (stereo not drawn),-1,30,101*,52,87*,76*,31,Full FLuc ctr=82*
Cc1cc2oc3cc(NCCC4CCCN4C)ccc3c(=O)c2cc1C (stereo not drawn),1,6,103*,39,82*,11,-31,
CC(=O)CSc1nc(N)c(C#N)c(-c2cccs2)c1C#N,-7,u,-2,5,52*,8,37,Full FLuc ctr=41*
CC1CC2(C)Oc3ccccc3C3OCC1(CO)C(C)C32 (stereo not drawn),4,-1,-4,6,-27,-3,x,
O=C(NC1CCCCC1)c1cc([N+](=O)[O-])ccc1N1CCCCC1,7,-8,x,7,4,3,x,
COc1ccccc1N1CCN(C(=O)c2ccc(CSc3ccccc3)cc2)CC1,13,7,58,3,-17,7,x,
CCOc1ccc(-c2csc(/C(C#N)=C\c3ccc(O)c([N+](=O)[O-])c3)n2)cc1,101*,-10,108*,9,96*,74,83*,Full FLuc ctr=52*
COc1ccc(CCN(C)C(=O)c2cc(-c3ccccc3)nc3ccccc23)cc1OC,1,4,-6,12,12,-2,x,
CC(C)Oc1ccc(C2NC(=O)c3ccccc3O2)cc1 (stereo not drawn),-1,-1,-6,-3,2,1,x,
O=c1cc(-c2c(F)c(F)c(F)c(F)c2F)oc2ccccc12,7,-2,27,-11,96*,5,10,
C=CCn1c(SCC(=O)Nc2sccc2C(N)=O)nc2ccc(Cl)cc2c1=O,35,3,3,-14,35,25,x,
CCNc1nc(NC(C)C)nc(Oc2ccc(OCCOc3ccc(C)cc3)nn2)n1,1,7,-5,3,52*,5,21,
C=CCN(CC(=O)Nc1cccnc1)S(=O)(=O)c1ccc(Cl)cc1,x,x,-5,x,1,4,x,
N/C(Cc1ccc([N+](=O)[O-])cc1)=N\OC(=O)C(c1ccccc1)c1ccccc1,-13,12,-4,7,70*,11,50*,Full FLuc ctr=79*
Cc1[nH]c(=O)[nH]c(=O)c1CSc1nnc([C@@H](NC(=O)OC(C)(C)C)C(C)C)o1,8,-4,3,-5,84*,-1,3,
COc1ccc(S(=O)(=O)N(C)C[C@H]2Oc3ccc(NC(=O)Nc4ccc(C(F)(F)F)cc4)cc3C(=O)N([C@H](C)CO)C[C@@H]2C)cc1,x,x,21,x,74*,7,8,
Cc1nn(CC(C)C)c(Cl)c1C(=O)N(c1ccc(Cl)cc1F)S(C)(=O)=O,2,-1,8,-5,45,-5,x,
N/C(=N\OC(=O)C12CC3CC(CC(C3)C1)C2)c1cccnc1,1,0,38,18,71*,1,2,
C=CCC[C@@H](Cc1ccc(F)cc1)C(=O)OC[C@@H](Cc1c[nH]c2ccccc12)NC(=O)[C@H](CC=C)CC(=O)N(CCO)Cc1ccccc1,x,x,x,x,94*,-5,26,
CCCCNc1c(-c2ccc(SC(C)CC)c(OC)c2)nc2ccc(Cl)cn12 (stereo not drawn),x,x,56,x,23,11,x,
C[C@@H]1CN([C@H](C)CO)C(=O)Cc2cc(NS(=O)(=O)c3cn(C)cn3)ccc2O[C@H]1CN(C)S(=O)(=O)c1ccc(Cl)cc1,x,x,x,x,-5,x,x,
CC(C)N(C(=O)Cn1cc(S(=O)(=O)CC(=O)Nc2ccccc2)c2ccccc21)C(C)C,-2,-1,15,10,5,5,x,
Cc1ccc(NC(=O)CNc2ccccc2N2CCCC2=O)cc1S(=O)(=O)N1CCOCC1,x,x,x,x,-8,x,x,
C=CCNc1nc(N)c([N+](=O)[O-])c(Nc2ccccc2OC)n1,4,12,6,-9,59*,-13,18,
SMILES,SKKanGAS inh,Calb FLC,CSC inhib,T cruzi repl,Mdm2 MdmX PPI,Beta apoptosis,Mdm2 MdmX conf,others
COc1ccc(/C=N/NC(=O)CCn2c3ccccc3c3ccccc32)cc1O,16,12,57,-15,53*,32,58*,Full FLuc ctr=60*
COc1ccc(Nc2oc(COc3cccc(C)c3)nc2C#N)cc1,28,-20,-8,26,63*,5,48*,Full FLuc ctr=90*
O=C(Nc1cc(S(=O)(=O)Nc2ccc(Cl)cc2)ccc1N1CCCCC1)c1ccc(F)cc1,55*,-2,90*,19,72*,112*,35,
CC1(C)Cc2c(cnn2-c2ccc(F)cc2)C(NC(=O)c2ccco2)C1 (stereo not drawn),1,3,12,-2,1,-3,x,
COc1ccc(/C=C/c2c([N+](=O)[O-])c(=O)n(C)c(=O)n2C)c(OC)c1,26,12,-3,0,15,-23,x,
CC(=O)c1cc2c(cc1NC(=O)c1ccc(Cl)cc1)OCCO2,2,5,4,8,57*,x,7,
FC(F)(F)c1cc(CCN2CCNC[C@@H]2CC2CCCCC2)cc(C(F)(F)F)c1,x,x,x,x,100*,3,19,
O=C(NNC(=O)c1cc2cc3ccccc3nc2s1)c1cccc(Cl)c1,13,-2,-3,5,57*,-2,36,Full FLuc ctr=109*
Cc1cccc(NC(=O)c2nc[nH]c2C(=O)NC2CCN(C(=O)OC(C)(C)C)CC2)c1,x,x,u,x,55*,3,26,
Cc1cc(C)nc(/N=C(\N)Nc2ccc(-c3ccccc3)cc2)n1,1,-2,55,7,52*,40,22,
COc1ccc(NC(=O)c2ccc(COCC(F)(F)F)cc2)cc1OC,-8,-4,2,-2,-8,2,x,
O=S(=O)(c1ccc(SCCO)nc1)N1CCOCC1,x,x,-17,x,3,-1,x,
Cc1cc(NC(=O)CSc2nnc(C)n2C)no1,1,2,x,-11,20,-6,x,
CCC(NC(=O)c1cccc(Cn2cc([N+](=O)[O-])cn2)c1)c1ccc(C(C)C)cc1 (stereo not drawn),5,15,9,48,4,2,x,
Cc1cccc(C(=O)NNC(=O)c2cc3cc4ccccc4nc3s2)c1,-6,9,-13,x,51*,7,7,
COc1ccc(C(=O)Nc2nc3ccccc3[nH]2)cc1,22,3,18,5,56*,x,38,Full FLuc ctr=83*
O=C(CN1CCN(S(=O)(=O)c2ccccc2F)CC1)Nc1ccnn1C1CCCC1,x,x,x,x,-7,4,x,
C[C@H]1CN([C@@H](C)CO)C(=O)c2cccc(NC(=O)Nc3ccc(C(F)(F)F)cc3)c2O[C@@H]1CN(C)C(=O)Nc1ccc(F)cc1,x,x,58,x,42,4,x,
CC[C@H](C)Cc1cn([C@@H](CCCN=C(NC(=O)OC(C)(C)C)NC(=O)OC(C)(C)C)C(=O)NCCCCCCCCCCC(=O)N2CCN(C(=O)OC(C)(C)C)CC2)nn1,28,86*,43,59*,66*,39,32,
O=[N+]([O-])c1ccc(S(=O)(=O)Nc2ccncc2)cc1,7,5,x,-11,50*,x,8,
